Results: BindingDB's records for doi:10.1021/jm051217c (University Hospital of The Westfälische …, 2006)

How the values were obtained:
Caspase-6 = target: T1, Caspase-6 (Homo sapiens, UniProt P55212); assay: Inhibition of caspase 6
T1 sequence (P55212 whole entry): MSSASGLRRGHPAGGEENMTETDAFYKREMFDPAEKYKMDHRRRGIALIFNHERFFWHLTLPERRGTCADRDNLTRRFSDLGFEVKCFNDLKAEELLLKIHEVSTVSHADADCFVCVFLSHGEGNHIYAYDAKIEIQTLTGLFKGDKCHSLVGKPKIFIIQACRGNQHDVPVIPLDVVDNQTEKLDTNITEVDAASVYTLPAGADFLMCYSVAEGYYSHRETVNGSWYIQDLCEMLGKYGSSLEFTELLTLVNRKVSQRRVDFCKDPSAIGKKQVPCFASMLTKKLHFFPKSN
Procedure, shortened: (§1)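 Recombinant human caspase-1, -6 or -8 at 0.5 units per assay, preincubated 10 min at 37 °C with compound in DMSO at single doses from 5 pM to 500 µM. Fluorogenic AMC substrate then added at 10 µM final (caspase-1 Ac-YVAD-AMC, caspase-6 Ac-VEID-AMC, caspase-8 Ac-IETD-AMC) for a further 10 min. Read-out was AMC fluorescence. IC50 taken by nonlinear regression.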

Caspase-1 = target: T2, Caspase-1 (Homo sapiens, UniProt P29466); assay: Inhibition of caspase 1; procedure, shortened: as §1
T2 sequence (P29466 whole entry): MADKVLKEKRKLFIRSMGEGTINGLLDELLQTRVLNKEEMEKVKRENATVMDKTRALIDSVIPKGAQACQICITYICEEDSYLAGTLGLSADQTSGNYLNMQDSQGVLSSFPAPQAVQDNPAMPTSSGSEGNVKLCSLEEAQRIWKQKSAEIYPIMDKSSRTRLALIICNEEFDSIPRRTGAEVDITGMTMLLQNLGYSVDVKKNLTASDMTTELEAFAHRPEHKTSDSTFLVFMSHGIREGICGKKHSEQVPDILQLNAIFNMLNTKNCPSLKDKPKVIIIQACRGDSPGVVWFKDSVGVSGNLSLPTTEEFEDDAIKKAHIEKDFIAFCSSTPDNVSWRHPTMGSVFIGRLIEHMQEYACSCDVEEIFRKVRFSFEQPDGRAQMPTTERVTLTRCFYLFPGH

Caspase-8 = Caspase-8 (Homo sapiens, UniProt Q14790); assay: Inhibition of caspase 8; procedure, shortened: as §1
Caspase-8, sequence (Q14790 217-374 limits assumed): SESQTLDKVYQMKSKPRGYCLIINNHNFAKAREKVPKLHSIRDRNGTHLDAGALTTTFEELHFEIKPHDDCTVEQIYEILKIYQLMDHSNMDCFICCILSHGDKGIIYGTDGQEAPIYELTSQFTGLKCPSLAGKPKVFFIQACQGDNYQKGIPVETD
Caspase-8, sequence (Q14790 385-479 limits assumed): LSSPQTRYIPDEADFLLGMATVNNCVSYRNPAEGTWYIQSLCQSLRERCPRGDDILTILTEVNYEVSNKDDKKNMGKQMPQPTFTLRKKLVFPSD

Measured: IC50

CCC[CH2][Sn]([CH2]CCC)([CH2]CCC)[c]1ccc(CN2C(=O)C(=O)c3cc(S(=O)(=O)N4CCC[C@H]4COC)ccc32)cc1 [(S)-5-[1-(2-methoxymethylpyrrolidinyl)sulfonyl]-1-(4-(tributylstannyl)benzyl)isatin]
> 500 µM: all assays above

CCC[CH2][Sn]([CH2]CCC)([CH2]CCC)[c]1ccc(CN2C(=O)C(=O)c3cc(S(=O)(=O)N4CCC[C@H]4COc4ccccc4)ccc32)cc1 [(S)-5-[1-(2-phenoxymethylpyrrolidinyl)sulfonyl]-1-(4-(tributylstannyl)benzyl)isatin]
> 500 µM: all assays above
